According to ChEMBL document CHEMBL2203109, “3-Phenyl substituted 6,7-dimethoxyisoquinoline derivatives as FtsZ-targeting antibacterial agents” (Bioorg Med Chem, 2012):
Values after ≈ are worked out from the molar mass of the structure shown. Active and inactive are the calls of the source. No cut-off for these calls is given here.

Tests used:
Staphylococcus aureus [1] = assay: Antibacterial activity against log-phase methicillin-resistant Staphylococcus aureus ATCC 33591 assessed as growth inhibition after 24 hrs by broth microdilution method; assay type: functional; details: ATCC 33591, 24 h
Method in brief: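 CLSI broth microdilution; 10^5 CFU/mL log-phase bacteria in cation-adjusted Mueller-Hinton broth with 2% NaCl, two-fold serial dilutions from 64 to 0.031 μg/mL; aerobic incubation 24 h at 37 °C; growth read as OD600; MIC = lowest concentration giving ≥90% growth inhibition.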

[2] = target: T1, Cell division protein FtsZ (Staphylococcus aureus, UniProt P0A031); assay: Binding affinity to Staphylococcus aureus FtsZ expressed in Escherichia coli cells assessed as dissociation constant by fluorescence spectroscopy
T1 sequence (P0A031 whole entry): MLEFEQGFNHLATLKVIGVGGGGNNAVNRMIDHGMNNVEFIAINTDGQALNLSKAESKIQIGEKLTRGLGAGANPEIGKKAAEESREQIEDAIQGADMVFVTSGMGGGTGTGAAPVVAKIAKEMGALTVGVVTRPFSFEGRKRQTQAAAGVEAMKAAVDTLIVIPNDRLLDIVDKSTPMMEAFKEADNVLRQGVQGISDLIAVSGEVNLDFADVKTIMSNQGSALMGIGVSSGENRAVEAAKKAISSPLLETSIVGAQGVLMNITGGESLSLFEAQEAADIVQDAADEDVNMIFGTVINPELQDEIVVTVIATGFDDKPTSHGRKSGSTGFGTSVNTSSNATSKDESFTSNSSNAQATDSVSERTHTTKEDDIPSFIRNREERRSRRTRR
Method in brief: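 Recombinant SaFtsZ from E. coli titrated stepwise into compound (7 or 10 μM) in 50 mM Tris HCl pH 7.4, 50 mM KCl, 2 mM magnesium acetate. After 3 min equilibration per addition, emission scanned 510–370 nm and buffer-only titration background subtracted. Kd obtained by fitting intensity changes to a 1:1 binding model.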

[3] = target: T2, Cell division protein FtsZ (Staphylococcus aureus) (UniProt P0A031); assay: Induction of Staphylococcus aureus FtsZ polymerization measured for 60 mins by microtiter plate-based light scattering assay
T2 sequence (whole entry): T1 sequence (P0A031 whole entry)
Method in brief: (§1)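 Turbidity assay. 10 μM SaFtsZ plus compound (0–40 μg/mL) in 50 mM Tris HCl pH 7.4, 50 mM KCl, 2 mM magnesium acetate, 5 mM CaCl2, pre-equilibrated 10 min at room temperature. Started by adding 1 mM GTP or FtsZ; A340 followed for 60 min at 25 °C. For polymer stability, 1 mM GDP added mid-run.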

[4] = target: T2, Cell division protein FtsZ (Staphylococcus aureus); assay: Induction of Staphylococcus aureus FtsZ polymerization at 40 ug/ml measured for 60 mins by microtiter plate-based light scattering assay; method in brief: as §1
Staphylococcus aureus [5] = assay: Antibacterial activity against log-phase methicillin-sensitive Staphylococcus aureus 8325-4 assessed as growth inhibition after 24 hrs by broth microdilution method; assay type: functional; details: 8325-4, 24 h
Method in brief: (§2)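 CLSI broth microdilution. Log-phase bacteria at 10^5 CFU/mL with two-fold serial dilutions (64 to 0.031 μg/mL). S. aureus tested in cation-adjusted Mueller-Hinton broth; E. faecalis in brain–heart infusion broth. Aerobic incubation 24 h at 37 °C. OD600 read; MIC is the lowest concentration giving ≥90% growth inhibition.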

Enterococcus faecalis [6] = assay: Antibacterial activity against log-phase vancomycin-sensitive Enterococcus faecalis ATCC 19433 assessed as growth inhibition after 24 hrs by broth microdilution method; assay type: functional; details: ATCC 19433, 24 h; method in brief: as §2
[7] = target: T2, Cell division protein FtsZ (Staphylococcus aureus); assay: Residual Staphylococcus aureus GTPase activity assessed as inorganic phosphate release upon GTP hydrolysis at 40 ug/ml preincubated for 10 mins before substrate addition measured after 2 hrs by malachite green based colorimetric analysis
Enterococcus faecalis [8] = assay: Antibacterial activity against log-phase vancomycin-resistant Enterococcus faecalis ATCC 51575 assessed as growth inhibition after 24 hrs by broth microdilution method; assay type: functional; details: ATCC 51575, 24 h
Method in brief: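 CLSI broth microdilution in brain–heart infusion broth; log-phase bacteria at 10^5 CFU/mL, two-fold serial dilutions 64 to 0.031 μg/mL; 24 h aerobic incubation at 37 °C; OD600 read-out; MIC taken as lowest concentration inhibiting growth ≥90%.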

[9] = target: Tubulin beta chain (Sus scrofa) (UniProt P02554); details: 10 ug/ml
[10] = target: Tubulin beta chain (Sus scrofa) (UniProt P02554); assay: Induction of pig MAP-rich beta-tubulin polymerization at 25 ug/ml measured for 60 mins by microtiter plate based light scattering assay
Method in brief: (§3)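 Porcine tubulin (70% β-tubulin, 30% MAPs) at 2 mg/mL with 1 mM GTP and compound in 80 mM PIPES NaOH pH 7.0, 2 mM MgCl2, 1 mM EGTA. A340 followed continuously at 37 °C for 60 min.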

[11] = target: Tubulin beta chain (Sus scrofa) (UniProt P02554); assay: Induction of pig MAP-rich beta-tubulin polymerization at 40 ug/ml measured for 60 mins by microtiter plate based light scattering assay; method in brief: as §3
HEK293 = assay: Cytotoxicity against human HEK293 cells at 10 uM after 4 days by MTT assay; assay type: cell-based; details: hek293, 96 h
Method in brief: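 MTT assay. HEK293 or MDCK cells kept at 37 °C, 5% CO2 in DMEM, seeded at 1500 cells per well. Continuous 4-day exposure to varying drug concentrations in triplicate wells, with a drug-free control. MTT read at end of day 4; IC50 determined.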

[12] = target: T2, Cell division protein FtsZ (Staphylococcus aureus); assay: Induction of Staphylococcus aureus GTPase activity assessed as inorganic phosphate release upon GTP hydrolysis at less than 40 ug/ml preincubated for 10 mins before substrate addition measured after 2 hrs by malachite green based colorimetric analysis
Method in brief: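 S. aureus FtsZ expressed in E. coli, 10 μM, with DMSO or compound (0.1–200 μg/mL) in 50 mM Tris HCl pH 7.4, 50 mM KCl, 2 mM Mg acetate, 5 mM CaCl2; duplicate reactions. After 10 min room-temperature pre-equilibration, 250 μM GTP added, 2 h at 37 °C. Pi by malachite green, A620, phosphate standard curve; expressed as percent of vehicle.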

[13] = target: T2, Cell division protein FtsZ (Staphylococcus aureus); assay: Induction of Staphylococcus aureus FtsZ polymerization at 40 ug/ml measured for 60 mins by microtiter plate-based light scattering assay in presence of GTP

Chain of Tubulin beta chain (Sus scrofa) (P02554 whole entry): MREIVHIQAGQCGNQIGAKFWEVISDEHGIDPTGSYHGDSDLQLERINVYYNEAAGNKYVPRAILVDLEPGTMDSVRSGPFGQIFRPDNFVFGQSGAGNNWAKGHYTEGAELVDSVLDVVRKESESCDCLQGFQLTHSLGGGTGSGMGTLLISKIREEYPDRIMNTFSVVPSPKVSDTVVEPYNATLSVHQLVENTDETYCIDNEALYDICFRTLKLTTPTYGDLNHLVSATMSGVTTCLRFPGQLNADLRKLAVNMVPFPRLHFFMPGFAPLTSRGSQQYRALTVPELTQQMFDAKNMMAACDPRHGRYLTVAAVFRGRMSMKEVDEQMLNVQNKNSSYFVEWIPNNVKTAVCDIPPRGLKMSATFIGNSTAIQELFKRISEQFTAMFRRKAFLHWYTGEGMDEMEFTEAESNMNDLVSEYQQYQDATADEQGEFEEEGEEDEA

inhibition [9]	Activity [10]	Compound	MIC90 (Staphylococcus aureus [1])	Kd [2]	Activity [3]	Activity [4]	MIC90 (Staphylococcus aureus [5])	MIC90 (Enterococcus faecalis [6])	residual activity [7]	MIC90 (Enterococcus faecalis [8])	Activity [11]	Activity (HEK293)	Activity [12]	Activity [13]
–	–	COc1cc2cc(-c3cccc(-c4ccc(-c5ccccc5)cc4)c3)[n+](C)c(C)c2cc1OC.[I-]	2 µg/mL	2 µM	Dose-dependent effect	Active	1 µg/mL	4 µg/mL	30.2%	8 µg/mL	–	–	–	–
Active	–	COC(=O)Nc1nc2cc(C(=O)c3cccs3)ccc2[nH]1	–	–	–	–	–	–	–	–	–	–	–	–
–	Active	CC(=O)O[C@H]1C(=O)[C@@]2(C)[C@H]([C@H](OC(=O)c3ccccc3)[C@]3(O)C[C@H](OC(=O)[C@H](O)[C@@H](NC(=O)c4ccccc4)c4ccccc4)C(C)=C1C3(C)C)[C@]1(OC(C)=O)CO[C@@H]1C[C@@H]2O	–	–	–	–	–	–	–	–	–	–	–	–
–	–	COc1cc2cc(-c3cccc(C(C)(C)C)c3)nc(CN=C(N)N)c2cc1OC	8 µg/mL (≈ 20.4 µM)	–	Dose-dependent effect	Active	4 µg/mL (≈ 10.2 µM)	16 µg/mL (≈ 40.8 µM)	60.4%	16 µg/mL (≈ 40.8 µM)	inactive	Non-toxic	–	–
–	–	COc1cc2cc(-c3cccc(-c4ccccc4)c3)nc(CCN=C(N)N)c2cc1OC	2 µg/mL (≈ 4.69 µM)	–	Dose-dependent effect	Active	2 µg/mL (≈ 4.69 µM)	8 µg/mL (≈ 18.8 µM)	56%	8 µg/mL (≈ 18.8 µM)	–	Non-toxic	Active	–
–	–	COc1cc2cc(-c3cccc(-c4ccc(C(C)(C)C)cc4)c3)[n+](C)c(C)c2cc1OC.[I-]	8 µg/mL	5.4 µM	Dose-dependent effect	Active	1 µg/mL	8 µg/mL	14.9%	8 µg/mL	inactive	–	–	Active
–	–	COc1cc2cc(-c3cccc(C(C)(C)C)c3)nc(C/N=C(/C)N)c2cc1OC	8 µg/mL (≈ 20.4 µM)	–	Dose-dependent effect	Active	8 µg/mL (≈ 20.4 µM)	16 µg/mL (≈ 40.9 µM)	64.8%	16 µg/mL (≈ 40.9 µM)	–	–	Active	–
